Bioassay records (PubChem BioAssay)
Hits are enriched below; roughly 3.5% of the tested compounds scored in any of these assays.
MrgX1 antagonist – antagonists of human MrgX1 receptor | Q96LB2 | MRGX1-HEK293 calcium flux, Fluo-4, BAM8-22 antagonism; active compounds read low | B-score at 10 µM | hit rate 1.3% among 310,000 | AID 588676;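 active means calcium-response B-score plate-corrected more than 3 library SD below zero, starting fluorescence within 5 deviations, no agonist response on first addition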;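 further: peak minus trough fluorescence over baseline after final BAM8-22 challenge near maximal dose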
Target sequence (Q96LB2 whole entry, looked up): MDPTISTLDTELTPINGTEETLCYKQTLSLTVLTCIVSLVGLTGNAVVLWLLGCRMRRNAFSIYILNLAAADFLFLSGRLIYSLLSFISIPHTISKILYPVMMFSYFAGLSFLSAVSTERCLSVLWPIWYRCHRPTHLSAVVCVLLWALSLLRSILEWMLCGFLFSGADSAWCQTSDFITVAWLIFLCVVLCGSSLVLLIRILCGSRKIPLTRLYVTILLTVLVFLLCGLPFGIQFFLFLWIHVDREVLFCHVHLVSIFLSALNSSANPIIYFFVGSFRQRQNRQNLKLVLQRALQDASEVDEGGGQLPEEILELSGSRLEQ
MrgX1 ag – activates human MrgX1 receptor signaling; Q96LB2; MrgX1-HEK293 cells, Fluo-4 calcium fluorescence, agonist mode; active compounds read high; B-score at 10 µM; hit rate 0.44% among 310,000;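 active means calcium response B-score plate-corrected fluorescence ratio at least 3 library SD, with starting fluorescence B-score inside 5 SD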
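Test system: HEK293 cells stably expressing human MrgX1 receptor; Input: fifteen thousand cells per well; Dosing: compound delivered in addition one of three; Schedule: overnight seeding, then 1 h dark dye loading; Technique: Fluo-4 NW calcium fluorescence; Measure: B-scored fluorescence response ratio; Controls: positive and negative controls per plate.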
RGS4 inh – inhibitors of human RGS4. P49798. hit rate 0.45% among 310,000. AID 463165. B-score at 10 µM. HEK293 M3R/RGS4 inducible, Fluo-4 calcium flux; active compounds read high; triggered by carbachol at its EC20;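 active means B-score, a plate-corrected calcium signal, over three deviations above library mean, with baseline fluorescence within five deviations of library mean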;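 further: RGS4 expression induced by doxycycline in cells with stable M3 receptor; B-score is computed from the integrated fluorescence ratio over baseline after carbachol; higher B-score means a larger calcium signal and so more RGS4 inhibition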
Target sequence (P49798 whole entry, looked up): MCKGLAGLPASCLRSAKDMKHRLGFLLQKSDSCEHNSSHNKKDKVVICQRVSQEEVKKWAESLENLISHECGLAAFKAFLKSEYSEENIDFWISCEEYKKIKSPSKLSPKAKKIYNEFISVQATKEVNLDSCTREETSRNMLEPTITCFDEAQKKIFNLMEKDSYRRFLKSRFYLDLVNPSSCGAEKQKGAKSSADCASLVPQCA
RGS4 pot – RGS4 potentiation or activation. HEK293 M3R/inducible RGS4, carbachol calcium flux Fluo4; active compounds read low. B-score at 10 µM. hit rate 0.92% among 310,000. AID 463111;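 active means B-score of the integrated calcium signal more than 4 SD below the library mean, with starting fluorescence not abnormally high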;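 further: negative B-score means reduced calcium response which marks RGS4 activation or potentiation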
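test system = HEK293 cells with stable M3R and inducible RGS4 | schedule = recording 10 s baseline at 1 Hz, 100 s post-agonist | technique = Fluo4-AM (2 µM) calcium-flux fluorescence, kinetic read | measure = Agonist-evoked peak-minus-minimum fluorescence over baseline, integrated ratio, B score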
MrgX1 PAM – allosterically activates human MrgX1 receptor signaling. Q96LB2. MrgX1-HEK293, Fluo-4 calcium flux, FDSS; active compounds read high. B-score at 10 µM. hit rate 0.63% among 310,000. AID 588675;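 active means plate-corrected calcium response at least 3 library SD above typical, normal starting fluorescence, not activating the receptor alone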;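 further: compound read alongside a low EC10 to EC30 dose of BAM8-22 agonist; peak minus trough fluorescence over baseline measured at the second addition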
MrgX1 ant reconf – confirmation of human MrgX1 receptor antagonists | MrgX1-HEK293, BAM8-22 calcium flux, Fluo-4; active compounds read low | shares compounds with MrgX1 antagonist | hit rate 19% among 2,300 | remaining BAM8-22 calcium response % of control (active compounds read low), % at 10 µM;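 active means remaining agonist calcium response no higher than 100% minus 3 SD of agonist-only control wells, with starting fluorescence near control levels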;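 further: agonist BAM8-22 given at a near maximal EC90 to ECmax level; peak minus minimum fluorescence divided by baseline after agonist addition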
HEK293 Ca flux – activity in parental HEK293 cells lacking MrgX1; Fluo-4 calcium fluorescence, FDSS; fluorescence ratio F(max-min)/F0 at 10 µM; shares compounds with MrgX1 antagonist; hit rate 2% among 4,000;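 active means duplicate-averaged calcium fluorescence ratio at least three times the standard deviation of buffer wells, a nonspecific response in parental cells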
HEK293 Ca counter – counter-screen for MrgX1 allosteric activators: effect in parental HEK293 cells. shares compounds with MrgX1 antagonist. parental HEK293 calcium flux, Fluo-4 fluorescence ratio; active compounds read high. fluorescence ratio F(max-min)/F0 at 10 µM. hit rate 0.4% among 4,000;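 active means calcium fluorescence ratio, averaged over duplicates, at least 3 SD of the buffer-well ratio, meaning a nonspecific response in receptor-free cells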;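 further: untransfected parental HEK293 lacking MrgX1 used as counterscreen for MrgX1 allosteric activators; fluorescence change taken during the second addition on a kinetic imager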
HEK293 Ca cntr2 – activity in parental HEK293 cells lacking MrgX1 receptor | hit rate 8.7% among 4,000 | fluorescence ratio F(max-min)/F0 at 10 µM | AID 624115 | shares compounds with MrgX1 antagonist | Fluo-4 calcium fluorescence (FDSS); active compounds read high;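 active means calcium fluorescence ratio at least three times the spread of buffer wells, meaning a non-specific response in parental cells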
* marks the source's active call; other numbers are inactive results; i = inactive; . = no result shown.

SMILES | MrgX1 antagonist | MrgX1 ag | RGS4 inh | RGS4 pot | MrgX1 PAM | MrgX1 ant reconf | HEK293 Ca flux | HEK293 Ca counter | HEK293 Ca cntr2
CC(=O)CCc1oc2ccc([N+](=O)[O-])cc2c1-c1ccc(C)o1 | i | i | i | i | i | . | . | . | .
Cc1cc(C)cc(C(=O)NCC(=O)OCC(=O)N(C)c2ccccc2)c1 | -5.1* | i | i | i | i | i | i | i | i
Cc1cc(NC(=S)Nc2cccnc2)ccc1Br | -5.2* | i | i | i | i | 86%* | i | i | i
O=C(NCCCCCCNC(=O)c1cncc(O)c1)c1cncc(O)c1 | i | i | i | i | i | . | . | . | .
CC(=O)Cc1ccccc1OC(=O)c1ccco1 | -6.2* | i | i | i | i | i | i | i | i
CCC(=O)Nc1ccc(Br)cn1 | -5.4* | i | i | i | i | i | i | i | i
CCOc1ccc(NC(=O)CN2CCN(c3ccc(F)cc3)CC2)cc1 | -5.5* | i | i | i | i | i | i | i | i
O=C(O)C(Cc1ccccc1)N1C(=O)c2c(Cl)c(Cl)c(Cl)c(Cl)c2C1=O (stereo not drawn) | i | i | i | i | i | . | . | . | .
CSc1ncccc1C(=O)NCCc1ccccc1 | i | i | i | i | i | . | . | . | .
Nc1ncnc2c1ncn2CCN1CCCCC1 | -5.7* | i | i | i | i | i | i | i | i
COc1ccc(Nc2nc(C)nc3c2oc2ccccc23)c(OC)c1 | i | i | i | i | i | . | . | . | .
Cc1ccc(C(=O)C2=C(O)C(=O)N(Cc3cccnc3)C2c2ccc(Br)cc2)o1 (stereo not drawn) | -11* | i | i | i | i | i | i | i | i
CCOCCn1c(CN2CCN(c3ccccc3)CC2)nc2c1c(=O)n(C)c(=O)n2C | -7.4* | i | i | i | i | i | i | i | i
NC(=O)c1ccccc1NC(=O)CCN1C(=O)c2ccccc2C1=O | -6.9* | i | i | i | i | 85%* | i | i | i
CC(Oc1ccccc1Cl)c1nnc(N)s1 (stereo not drawn) | -7.8* | i | i | i | i | i | i | i | i
O=C(COc1ccc(Br)cc1)Nc1ccc(C(=O)Nc2ccccc2C(=O)O)cc1 | -7.1* | i | i | i | i | i | i | i | i
CNC(=O)CCN(Cc1ccco1)S(=O)(=O)c1ccc(OC)c(OC)c1 | i | i | i | i | i | . | . | . | .
CC(C)NC(=O)C(c1ccc(F)cc1)N(Cc1ccco1)C(=O)CCC(=O)Nc1ccccn1 (stereo not drawn) | i | i | i | i | i | . | . | . | .
CCOC(=O)c1c(C)[nH]c(C)c1C(=O)CSc1nc2ccccc2c(=O)n1-c1ccc(F)cc1 | -5.3* | i | i | i | i | 83%* | i | i | i
CSc1cccc(NC(=S)N(CCC(C)C)C2CCN(C(C)C)CC2)c1 | -6.3* | i | i | i | i | i | i | i | i
CN(Cc1ccccc1)C(=O)c1ccc(NC(=O)c2ccccc2)cc1 | -5.5* | i | i | i | i | i | i | i | i
C=CCOn1c(=O)c(-c2ccc(F)cc2)[n+]([O-])c2ccccc21 | . | . | i | i | . | . | . | . | .
O=Cc1cn(-c2ccccc2)nc1-c1ccccc1 | i | i | i | i | i | . | . | . | .
COc1ccc(-c2csc3ncnc(N4CCN(c5ccc(OC)cc5)CC4)c23)cc1 | i | i | i | i | i | . | . | . | .
O=C(C1CC(=O)N(c2ccc3c(c2)OCCO3)C1)N1CCCC(C(F)(F)F)C1 (stereo not drawn) | i | i | i | i | i | . | . | . | .
SMILES | MrgX1 antagonist | MrgX1 ag | RGS4 inh | RGS4 pot | MrgX1 PAM | MrgX1 ant reconf | HEK293 Ca flux | HEK293 Ca counter | HEK293 Ca cntr2
COc1ccc(N2C(=O)N[C@@H](Cc3ccccc3)C2=O)cc1OC | i | i | i | i | i | . | . | . | .
Cc1c(C#N)c2ccccc2n1CC(=O)NCC1CCCO1 (stereo not drawn) | -5.1* | i | i | i | i | i | i | i | i
CNCCOc1ccccc1-c1ccccc1 | i | i | i | i | i | . | . | . | .
CC1CN(S(=O)(=O)c2ccc(CN3C(=O)c4cccnc4C3=O)s2)c2ccccc2O1 (stereo not drawn) | i | i | i | i | i | . | . | . | .
CCc1ccc(NC(=O)Cc2ccc(NC3=NC4CS(=O)(=O)CC4S3)cc2)cc1 (stereo not drawn) | -6.1* | i | i | i | i | i | i | i | i
O=C(COc1ccccc1C(=O)c1cnn(-c2ccccc2)c1)Nc1ccc2ccccc2c1 | i | i | i | i | i | . | . | . | .
COc1ccc(Cl)cc1N(CC(=O)NCC(C)C)S(=O)(=O)c1ccc(C)c([N+](=O)[O-])c1 | i | i | i | i | i | . | . | . | .
O=C(NCCS(=O)(=O)NC1CCCC1)c1ccc(F)cc1 | -4.9* | i | i | i | i | i | i | i | i
CCCCOc1c(Br)cc(CNCCCN2CCOCC2)cc1OC | i | i | i | i | i | . | . | . | .
CCCCC(=O)Oc1c(S(=O)(=O)c2ccc(C)cc2)c(C)nn1C(C)(C)C | -5.2* | i | i | i | i | i | i | i | i
CCCC1=NN2C(=N)/C(=C\c3cc(C)n(Cc4ccccc4)c3C)C(=O)N=C2S1 | i | i | i | i | i | . | . | . | .
CC(=O)C1=C(O)C(=O)N(C)C1c1ccccc1[N+](=O)[O-] (stereo not drawn) | i | i | i | i | i | . | . | . | .
ClCC1NCC(c2ccccc2Cl)c2c1[nH]c1ccccc21 (stereo not drawn) | i | i | i | i | i | . | . | . | .
